# Activity calls are given as the source filed them. The calls are words filed in the database; no cut-off is given here.
# Legend:
# MCF7 = experiment: Antiproliferative activity against human MCF7 cells assessed as reduction in cell viability incubated for 48 hrs by MTT assay; type: functional, cell-based; conditions: MCF7, 48 h
# Method in brief: (§1)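 Cells grown in RPMI1640 with 10% FBS at 37°C, 5% CO2; seeded at 4000-5000 cells/well for 8 h, then exposed to a range of compound concentrations for 48 h. MTT added for 4 h, formazan dissolved in DMSO, absorbance at 570 nm; IC50 calculated from inhibition ratios.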
# [1] = molecular target: T1, Matrix metalloproteinase-9 (Homo sapiens, UniProt P14780); experiment: Inhibition of recombinant human MMP9 at 10 uM using thiopeptide as substrate preincubated for 30 mins followed by substrate addition and measured every min for 20 mins by colorimetric assay relative to control
# T1 sequence (P14780 whole entry): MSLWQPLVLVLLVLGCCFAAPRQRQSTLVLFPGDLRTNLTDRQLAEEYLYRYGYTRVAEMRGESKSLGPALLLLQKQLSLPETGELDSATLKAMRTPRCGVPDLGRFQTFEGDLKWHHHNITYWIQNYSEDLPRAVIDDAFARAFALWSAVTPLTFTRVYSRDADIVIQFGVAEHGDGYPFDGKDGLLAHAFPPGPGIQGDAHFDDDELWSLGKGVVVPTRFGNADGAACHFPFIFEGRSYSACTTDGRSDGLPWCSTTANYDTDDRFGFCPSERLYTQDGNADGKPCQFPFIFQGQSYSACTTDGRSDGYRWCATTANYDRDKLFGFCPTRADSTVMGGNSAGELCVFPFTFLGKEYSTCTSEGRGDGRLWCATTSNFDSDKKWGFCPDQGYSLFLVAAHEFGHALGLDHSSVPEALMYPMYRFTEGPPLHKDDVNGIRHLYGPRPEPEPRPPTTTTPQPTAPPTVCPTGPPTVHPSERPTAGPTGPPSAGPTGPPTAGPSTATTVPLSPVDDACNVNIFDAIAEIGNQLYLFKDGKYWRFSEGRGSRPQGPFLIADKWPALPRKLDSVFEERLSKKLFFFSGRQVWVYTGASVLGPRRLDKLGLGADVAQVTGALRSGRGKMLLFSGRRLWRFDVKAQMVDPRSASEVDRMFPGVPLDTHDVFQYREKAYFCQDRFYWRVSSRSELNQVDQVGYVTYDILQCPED
# Method in brief: (§2)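 Colorimetric kit assay: human recombinant enzyme plus inhibitor in assay buffer for 30 min at 37 °C, then chromogenic MMP substrate added; A412 recorded each minute over 20 min. Enzyme-free blanks and inhibitor-free controls included.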
# A549 [2] = experiment: Antiproliferative activity against human A549 cells assessed as reduction in cell viability incubated for 48 hrs by MTT assay; type: functional, cell-based; conditions: A549, 48 h; method in brief: as §1
# [3] = molecular target: T1, Matrix metalloproteinase-9; experiment: Inhibition of recombinant human MMP9 using thiopeptide as substrate preincubated for 30 mins followed by substrate addition and measured every min for 20 mins by colorimetric assay
# [4] = molecular target: T2, 72 kDa type IV collagenase (Homo sapiens, UniProt P08253); experiment: Inhibition of recombinant human MMP2 at 10 uM using thiopeptide as substrate preincubated for 30 mins followed by substrate addition and measured every min for 20 mins by colorimetric assay relative to control; method in brief: as §2
# Target sequence in this assay (P08253 110-660 limits assumed): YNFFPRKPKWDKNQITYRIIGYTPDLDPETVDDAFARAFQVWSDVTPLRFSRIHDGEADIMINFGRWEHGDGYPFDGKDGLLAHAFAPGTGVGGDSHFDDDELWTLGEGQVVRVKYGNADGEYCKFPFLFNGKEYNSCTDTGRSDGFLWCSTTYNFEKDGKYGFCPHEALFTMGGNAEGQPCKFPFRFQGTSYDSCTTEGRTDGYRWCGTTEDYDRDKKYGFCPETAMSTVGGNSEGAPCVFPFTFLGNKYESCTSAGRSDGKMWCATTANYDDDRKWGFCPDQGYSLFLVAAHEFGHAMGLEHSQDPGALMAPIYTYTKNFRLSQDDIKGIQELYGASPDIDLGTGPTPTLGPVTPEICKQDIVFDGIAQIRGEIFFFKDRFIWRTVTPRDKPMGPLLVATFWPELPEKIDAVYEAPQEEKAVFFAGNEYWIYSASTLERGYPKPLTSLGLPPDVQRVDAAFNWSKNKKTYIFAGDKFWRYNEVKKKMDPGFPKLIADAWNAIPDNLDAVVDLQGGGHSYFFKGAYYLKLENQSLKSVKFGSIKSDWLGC
# K562 = experiment: Antiproliferative activity against human K562 cells assessed as reduction in cell viability incubated for 48 hrs by MTT assay; type: functional, cell-based; conditions: K562, 48 h; method in brief: as §1
# HL-60 = experiment: Antiproliferative activity against human HL60 cells assessed as reduction in cell viability incubated for 48 hrs by MTT assay; type: functional, cell-based; conditions: HL-60, 48 h; method in brief: as §1
# HUVEC = experiment: Cytotoxicity against HUVEC assessed as reduction in cell viability incubated for 48 hrs by MTT assay; type: cell-based; conditions: Homo sapiens; method in brief: as §1
# PC-3 = experiment: Antiproliferative activity against human PC3 cells assessed as reduction in cell viability incubated for 48 hrs by MTT assay; type: functional, cell-based; conditions: PC-3, 48 h; method in brief: as §1
# KG-1 = experiment: Antiproliferative activity against human KG1 cells assessed as reduction in cell viability incubated for 48 hrs by MTT assay; type: functional, cell-based; conditions: KG-1, 48 h; method in brief: as §1
# [5] = molecular target: T2, 72 kDa type IV collagenase; experiment: Inhibition of recombinant human MMP2 using thiopeptide as substrate preincubated for 30 mins followed by substrate addition and measured every mins for 20 min by colorimetric assay
# Target sequence in this assay (P08253 whole entry): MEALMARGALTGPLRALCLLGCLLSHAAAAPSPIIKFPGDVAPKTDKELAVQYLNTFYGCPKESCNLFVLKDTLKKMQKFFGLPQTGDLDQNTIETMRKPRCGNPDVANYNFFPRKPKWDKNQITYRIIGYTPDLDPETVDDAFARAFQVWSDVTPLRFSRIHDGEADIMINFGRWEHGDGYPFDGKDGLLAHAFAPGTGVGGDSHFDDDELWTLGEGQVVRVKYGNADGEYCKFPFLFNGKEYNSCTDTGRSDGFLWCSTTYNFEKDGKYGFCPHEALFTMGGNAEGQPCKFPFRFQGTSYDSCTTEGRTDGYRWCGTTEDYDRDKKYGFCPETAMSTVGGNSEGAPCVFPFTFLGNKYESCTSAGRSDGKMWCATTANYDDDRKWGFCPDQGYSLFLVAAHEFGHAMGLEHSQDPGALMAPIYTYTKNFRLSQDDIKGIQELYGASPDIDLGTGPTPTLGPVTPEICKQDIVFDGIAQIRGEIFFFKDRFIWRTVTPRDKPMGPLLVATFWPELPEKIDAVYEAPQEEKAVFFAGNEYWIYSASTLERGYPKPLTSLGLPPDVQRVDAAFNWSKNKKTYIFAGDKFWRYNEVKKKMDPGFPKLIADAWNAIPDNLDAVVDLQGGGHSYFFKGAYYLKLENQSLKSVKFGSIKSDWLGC
# A549 [6] = experiment: Inhibition of cell invasion in human A549 cells at 1 to 10 uM incubated for 24 hrs by crystal violet staining based matrigel migration assay; type: functional
# Method in brief: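 As the migration setup but membrane precoated with matrigel (1:10 diluted) for 2 h at 37°C: A549 pretreated 24 h at 1, 5, 10 µM, 30,000 cells in serum-free medium above, 10% FBS below, 24 h, then fixing, 0.1% crystal violet staining and counting. Three repeats, mean ± SEM.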
SMILES,IC50 (MCF7) [µM],inhibition [1] [%],IC50 (A549 [2]) [µM],IC50 [3] [µM],inhibition [4] [%],IC50 (K562) [µM],IC50 (HL-60) [µM],IC50 (PC-3) [µM],IC50 [5] [µM],IC50 (HUVEC) [µM],IC50 (KG-1) [µM],inhibition (A549 [6])
CC1(C)SCCN(S(=O)(=O)c2ccc(Oc3ccncc3)cc2)[C@H]1C(=O)NO [PRINOMASTAT],> 500,–,> 500,–,–,> 500,> 500,> 500,–,> 500,> 500,Active
COc1ccc(S(=O)(=O)N(CC(=O)NO)CC(C)C)cc1,187,–,96,0.0088,–,143,29,52,0.0091,> 250,52,Active
O=C(CNCc1cc(Cl)c2cccnc2c1O)Nc1ccccc1,13,78.8,7.4,2.1,95.8,2.9,> 5,10,3.2,> 50,2.3,–

# Now from value to compound, other results behind:
IC50 (MCF7) [µM],inhibition [1] [%],IC50 (A549 [2]) [µM],IC50 [3] [µM],inhibition [4] [%],IC50 (K562) [µM],IC50 (HL-60) [µM],IC50 (PC-3) [µM],IC50 [5] [µM],SMILES,IC50 (HUVEC) [µM],IC50 (KG-1) [µM],inhibition (A549 [6])
7.4,99.9,13,3.6,100,2.9,1.9,8.4,3,O=C(CCCCNCc1cc(Cl)c2cccnc2c1O)Nc1ccccc1,> 50,1.6,–
13,98.9,9.7,3.5,100,1.7,1.3,1.9,3.3,O=C(CCNCc1cc(Cl)c2cccnc2c1O)Nc1ccccc1,> 50,1.1,–
9,100,17,3.2,100,1.9,1.9,7.7,3.8,O=C(CCCNCc1cc(Cl)c2cccnc2c1O)Nc1ccccc1,> 50,1.6,–
12,77.1,> 25,1.7,100,4.2,2.6,> 25,3.6,Cc1[nH]c2ccccc2c1CCNC(=O)CCCCCNCc1cc(Cl)c2cccnc2c1O,> 50,4.7,–

# From ChEMBL document CHEMBL4406825, “Design, synthesis and preliminary bioactivity evaluations of 8-hydroxyquinoline derivatives as matrix metalloproteinase (MMP) inhibitors” (Eur J Med Chem, 2019)
